This is an account of results in ChEMBL document CHEMBL1143563, “Enantiospecificity of glutamate carboxypeptidase II inhibition” (J Med Chem, 2005).

For one test, the species on record is Rattus norvegicus. Put plainly: Neuroprotective effect against ischemic injury with median effective concentration in rat. The test is classed as functional. The method in brief:
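Cerebral ischemia was simulated in a cell culture model by exposing rat cortical cultures to potassium cyanide and 2-deoxyglucose. Neuroprotection against this injury was reported as a median effective concentration.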

Test [1] can be described thus: In vitro inhibition of N-acetyl-L-aspartyl-[3H]L-glutamate binding to Glutamate carboxypeptidase II. The essentials: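 Purified recombinant GCP II was incubated with radiolabelled substrate N-acetyl-L-aspartyl-[3H]-L-glutamate, and inhibition was reported as IC50. Values are mean ± SD of at least triplicate experiments; where only two experiments were run, the value is the mean of the duplicates.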

Compound `O=C(O)CC[C@H](CP(=O)(O)O)C(=O)O` returned a 50% effective concentration (EC50) in the test listed under Rattus norvegicus of 0.2 nM.

Consider `O=C(O)CC[C@@H](CP(=O)(O)Cc1c(F)c(F)c(F)c(F)c1F)C(=O)O`, for which the half-inhibitory concentration (IC50) in test [1] worked out at 1400 nM. In the test filed under Rattus norvegicus, this compound yielded a concentration for a half-maximal effect (EC50) of 410 nM. In the case of `O=C(O)CC[C@@H](CP(=O)(O)O)C(=O)O`, the response in the test listed under Rattus norvegicus was half-maximal at 70 nM (EC50). In test [1], `O=C(O)CC[C@H](CP(=O)(O)Cc1c(F)c(F)c(F)c(F)c1F)C(=O)O` came in with a half-maximal inhibitory concentration (IC50) of 34 nM. In addition, the concentration giving a half-maximal response (EC50) in the test filed under Rattus norvegicus was found to be 4.1 nM. As for `O=C(O)CCC(CP(=O)(O)O)C(=O)O` (centres undefined), the concentration for a half-maximal effect (EC50) in the test filed under Rattus norvegicus was 1.2 nM. In the case of `O=C(O)CCC(CCCS)C(=O)O` (racemic), the response in the test listed under Rattus norvegicus was half-maximal at 13 nM (EC50). In the test filed under Rattus norvegicus, `O=C(O)CCC(CP(=O)(O)Cc1c(F)c(F)c(F)c(F)c1F)C(=O)O` (racemic) came in with an EC50 of 9.5 nM.
